From PubChem BioAssay
The list is not random: actives were taken first. Their share in the collection is about 2.2%.
HCT116 PTEN-null: growth suppressors of cells with PTEN tumor suppressor deletion | HCT116 PTEN-null viability, CellTiter-Glo, 60 h; stronger effect = lower value | viability, % at 10 µM | 140,000 compounds, 1.2% hits | AID 827;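 active = viability at or below a set limit, 4 SD under the median of all tested compounds, cut at about 3.7% in these data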;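 note: PTEN knockout HCT116 line with beta catenin targeted HCT116 as companion control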
Dynein cargo inh: dynein cargo transport inhibition; 3617.4 mouse cells, GR-EGFP nuclear translocation imaging; test concentration mostly 20 µM; stimulated with dexamethasone, 1 µM; stronger effect = lower value; z-score, hits read low; 220,000 compounds, 0.47% hits; AID 1381;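 active = plate z-score of nuclear minus cytoplasmic receptor signal below a set negative limit, without overly bright fluorescence or cell loss, cut at about -3.5 in these data, passing the limit was not always enough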;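 note: z-score of nuclear minus cytoplasmic ring GR-EGFP intensity difference per well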
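Buffer or medium: tetracycline-free induction medium containing charcoal-stripped FBS / Reagent: dexamethasone agonist, 1.0 µM final, for 30 min / Technique: automated 10x imaging of fixed Hoechst-stained cells / Times: induction 48 h, compound 1 h, agonist 30 min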
Autophagy mod: alters autophagy in cells; MEF GFP-LC3 puncta imaging; test concentration mostly 10 µM; 190,000 compounds, 0.98% hits; calls only at 10 µM (by protocol); AID 463193;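 active = percentage of spot-positive cells more than 3 SD above its plate mean, without a fluorescence outlier flag or 80% toxicity; inconclusive = no clear call, values can overlap the other calls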
sdo1 growth: restores growth of sdo1-depleted yeast. S. cerevisiae sdo1-depleted JHY4D growth rescue, OD600 30 h; stronger effect = higher value; pdr5 snq2 efflux-pump mutant strain. z-score at 10 µM. 140,000 compounds, 0.21% hits;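 active = z-score above 3 at both the 24 hr and the 30 hr optical density reads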
HCT116 bCat-KO: beta-catenin-lacking colon tumor cell growth suppression. HCT116 beta-catenin knockout viability, CellTiter-Glo, 60 h; stronger effect = lower value. viability, % at 10 µM. 140,000 compounds, 1.5% hits. AID 818;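 active = viability at or under a set limit, the compound median less 4 SD, cut at about 6% in these data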
Dynein confirm: dynein cargo transport inhibition, confirmation. shares compounds with Dynein cargo inh. 3617.4 GR-EGFP nuclear translocation imaging, dexamethasone-induced. calls only at 20 µM. 1,000 compounds, 69% hits. AID 463116;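 active = inhibition of receptor movement into the nucleus at or above a set limit in both runs, with normal cell brightness and cell count; inconclusive = limit reached in only one run, brightness and count normal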;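 note: dexamethasone at 1 µM final in well for 30 min; nuclear minus cytoplasmic GR-EGFP mean intensity difference in channel 2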
Hits are given with their value; – = inactive; ? = inconclusive; · = no result given; + = active, no number.

SMILES | HCT116 PTEN-null | Dynein cargo inh | Autophagy mod | sdo1 growth | HCT116 bCat-KO | Dynein confirm
Cc1ccc(S(=O)(=O)/N=c2\ccc(Cl)cn2C(F)F)cc1 | · | -3.8 | – | · | · | –
Cc1ccc(-c2cc(C(F)F)nc(S(C)(=O)=O)n2)cc1 | · | -4.5 | – | · | · | +
Cc1ccc(CNC(=O)CCNC(=O)Cn2ccc3ccccc3c2=O)o1 | – | – | – | – | – | ·
O=C(NCC(=O)N(c1cccnc1)C(C(=O)NC1CCCCC1)c1cccnc1)c1ccco1 (centres undefined) | – | – | – | – | – | ·
CC1CCc2cc(F)ccc2N1C(=O)CCl (centres undefined) | · | -5.4 | – | · | · | +
CC1=NNC(=O)/C1=C\c1cn(-c2ccccc2)nc1-c1ccccc1 | · | -3.9 | – | · | · | –
COc1ccc(CN(C)C(=O)CCl)cc1 | · | -4.4 | – | · | · | +
CCOC(=O)C1=C(SCC)c2cc3c(n2C1=O)CCCC3 | – | -3.6 | – | – | – | +
CCCOc1ccc(C(=O)C(c2ccccc2)N2CCOCC2)cc1 (centres undefined) | – | – | – | – | – | ·
CCOC(=S)SCC(=O)Nc1nc(C)c(C)s1 | · | -3.9 | · | · | · | +
C=C(CCC(=O)c1ccccc1)C(=O)c1ccccc1 | 0.5 | -3.8 | – | – | 0.4 | +
CCN(CCCNC(=O)CCc1nc(-c2ccc(OC)cc2)no1)c1cccc(C)c1 | – | – | – | – | – | ·
COc1ccccc1CNS(=O)(=O)c1c(C)noc1C | – | – | – | – | – | ·
BrC(=C\c1ccccc1)/C=N/n1cnnc1 | · | -3.7 | – | · | · | +
CSc1nc2ccccc2cc1/C=C(\C#N)c1ccccc1 | – | – | – | – | – | ·
CS(=O)(=O)c1sc(C#N)c2c1C(=O)CC(c1ccccc1)C2 (centres undefined) | · | -3.8 | · | · | · | ?
Cn1nnnc1SC1CC(=O)N(c2ccccc2)C1=O (centres undefined) | · | -4.6 | – | · | · | +
CC1CN(C(=O)C2CC2)C(C)CN1C(=O)C1CC1 (centres undefined) | – | – | – | – | – | ·
COc1cc(C(=O)Sc2ccc(C)cc2)cc(OC)c1OC | – | -4.4 | – | – | – | +
COc1cc(/C=C(/C(=O)c2cccs2)c2nc3ccccc3[nH]2)cc(OC)c1O | 2.5 | -4.6 | + | – | 5.2 | +
COc1ccc(C(=O)C(CN2CCOCC2)c2ccccc2)cc1F (centres undefined) | 1.3 | -4 | – | – | 1.6 | +
CS(=O)(=O)c1cnc(-c2ccccc2)nc1-c1ccccc1Cl | · | – | – | · | · | ·
COc1cc(/C=C2/CC/C(=C/c3ccc(O)c(OC)c3)C2=O)ccc1O | · | – | · | · | · | ·
COc1ccc(CC(=O)NNC(=O)Cc2ccc(OC)cc2)cc1 | · | – | – | · | · | ·
Cc1ccc(O)c(NC(=O)c2cc([N+](=O)[O-])ccc2Cl)c1 | · | -3.7 | – | · | · | +
SMILES | HCT116 PTEN-null | Dynein cargo inh | Autophagy mod | sdo1 growth | HCT116 bCat-KO | Dynein confirm
CC1(C)OCC(COC(=O)Nc2cccnc2)([N+](=O)[O-])CO1 | · | – | – | · | · | ·
Cn1cc(Br)c(NC(=O)/C=C/C(=O)O)n1 | · | -6.2 | · | · | · | +
c1ccc2c(c1)CCN(c1ncnc3c1[nH]c1ccccc13)C2 | – | · | · | – | – | ·
CN(C)CCNC(=O)c1ccc(Cl)s1 | – | – | – | – | – | ·
Cn1c(-c2ccccc2)c(C(=O)CCl)c2ccccc21 | · | -3.8 | – | · | · | +
Cc1cccnc1NC(=O)CSc1nnc(Cc2ccccc2)o1 | – | – | – | – | – | ·
Cc1c(Cc2ccccc2)c(=O)oc2cc(O)cc(O)c12 | · | – | – | · | · | ·
COc1cccc(Cn2cnc3c(NS(=O)(=O)c4ccc(Cl)cc4)c(C)c(C)cc32)c1 | – | – | – | – | – | ·
CCc1ccc(C(=O)Nc2ccc(OC)c(S(=O)(=O)N3CCOCC3)c2)cc1 | · | – | – | · | · | ·
CCCn1c(CC)nc([N+](=O)[O-])c1S(=O)(=O)c1ccccc1 | 1.2 | -5.1 | – | – | 1.4 | +
Cn1c(=O)c2c(nc(-n3ccnc3)n2Cc2ccc([N+](=O)[O-])cc2)n(C)c1=O | – | – | – | – | – | ·
CCN(CC)S(=O)(=O)c1ccc(C(=O)Nc2cccc(C)c2)cc1 | – | – | – | – | – | ·
Cc1cc(-c2nnc(-c3ccccc3)c(-c3ccccc3)n2)c(C)o1 | – | -3.7 | – | – | – | –
Cc1ccc(NC2=C/C(=N/S(=O)(=O)c3cccs3)c3ccccc3C2=O)cc1C | – | – | – | – | – | ·
CC1(C)CC(=O)C2=C(C1)OC(N)=C(C#N)C2C#Cc1ccccc1 (centres undefined) | – | -5.4 | – | – | – | +
CC(=O)O[C@@H]1C[C@H]2C(C)(C)C(=O)C=C[C@]2(C)[C@H]2CC[C@@]3(C)[C@H](c4ccoc4)OC(=O)[C@H]4O[C@]43[C@@]21C | – | -3.9 | – | – | 3.9 | +
CCOC(=O)C1=C(C)NC(=O)NC1c1ccoc1 (centres undefined) | · | – | – | – | – | ·
